From ChEMBL document CHEMBL3259576, “Design and Evaluation of ω-Hydroxy Fatty Acids Containing α-GalCer Analogues for CD1d-Mediated NKT Cell Activation” (ACS Med Chem Lett, 2014)
The source made the active and inactive calls.

How the values were obtained:
Mus musculus [1] = species on record: Mus musculus; assay: Stimulation of mouse CD1d-mediated IL-4 production in mouse splenocytes measured at 32 ng/ml after 72 hrs by ELISA; type: cell-based
How it was run: (§1)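 Mouse splenocytes were treated individually with glycolipid and cultured for 72 h. IFN-γ and IL-4 in the culture were then measured. Results are expressed as relative activity, as means ±SD of triplicates, from one representative of two independent experiments.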

Mus musculus [2] = species on record: Mus musculus; assay: Stimulation of mouse CD1d-mediated IFN-gamma production in C57BL/6 mouse splenocytes measured at 32 ng/ml after 72 hrs by ELISA; type: cell-based; how it was run: as §1
Mus musculus [3] = assay: In vivo stimulation of mouse CD1d-mediated peak IL4 production in C57BL/6 mouse serum measured at 0.5 ug, iv after 2 hrs by ELISA; type: functional, organism-based
Mus musculus [4] = assay: In vivo stimulation of mouse CD1d-mediated peak IFN-gamma production in C57BL/6 mouse serum measured at 0.5 ug, iv after 12 hrs by ELISA; type: functional, organism-based
RBL = assay: Stimulation of mouse CD1d-mediated IL-2 production in DN32.D3 hybridoma cells co-cultured with mouse CD1d transfected RBL cells measured at 32 to 500 ng/ml after 16 hrs by ELISA

Measured: Activity

CCCCCCCCCCCCCC[C@@H](O)[C@@H](O)[C@H](CO[C@H]1O[C@H](CO)[C@H](O)[C@H](O)[C@H]1O)NC(=O)CCCCCCCCCCCCCCCO
active: Mus musculus [1] | Mus musculus [2]

CCCCCCCCCCCCCC[C@@H](O)[C@@H](O)[C@H](CO[C@H]1O[C@H](CO)[C@H](O)[C@H](O)[C@H]1O)NC(=O)CCCCCCCCCCO
active: all assays above

CCCCCCCCCCCCCC[C@@H](O)[C@@H](O)[C@H](CO[C@H]1O[C@H](CO)[C@H](O)[C@H](O)[C@H]1O)NC(=O)CCCCCCCCCCCO
active: Mus musculus [1] | Mus musculus [2] | RBL

CCCCCCCCCCCCCCCCCCCCCCCCCC(=O)N[C@@H](CO[C@H]1O[C@H](CO)[C@H](O)[C@H](O)[C@H]1O)[C@H](O)[C@H](O)CCCCCCCCCCCCCC
active: all assays above

CCCCCCCCCCCCCC[C@@H](O)[C@@H](O)[C@H](CO[C@H]1O[C@H](CO)[C@H](O)[C@H](O)[C@H]1O)NC(=O)CCCCCCCCCC
active: Mus musculus [1] | Mus musculus [2] | RBL

CCCCCCCCCCCCCC[C@@H](O)[C@@H](O)[C@H](CO[C@H]1O[C@H](CO)[C@H](O)[C@H](O)[C@H]1O)NC(=O)CCCCCCCCCCC
active: Mus musculus [1] | Mus musculus [2] | RBL
